In data set [1] the test system is R3230AC. In words: Cytotoxicity in rat R3230AC cells under dark condition upto 10 uM after 24 hrs by MTT assay. The format is functional, cell-based. The method, boiled down:
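Dark toxicity in R3230AC cells, seeded 1.0–1.5×10^4 cells/well and grown 24 h at 37 °C, 5% CO2. Porphyrin up to 10 μM in complete medium for 24 h, rinsed with saline. Cells held 1 h in the dark in clear serum-free medium, then 24 h in complete medium before MTT, read as percent of untreated dark controls.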
Background: Tetrazolium dyes change colour on reduction, which living cells bring about.

Data set [2] is described as follows: Lipophilicity, log D at pH 7.4. In kind it is physicochemical. The following applies: buffer. The procedure, abridged:
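Shake-flask method: porphyrin dissolved in equal volumes of n-octanol and pH 7.4 phosphate buffer, sonicated 30 min, left to settle 4 h. Each phase measured by UV-vis absorbance and reported as log D7.4.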

Data set [3] is described as follows: Singlet oxygen generation assessed as DPBF oxidation at 1 uM. The format is functional. The procedure, abridged:
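DPBF consumption by singlet oxygen from the irradiated porphyrin, with stirring under 3 mW/cm² light. UV absorbance of DPBF read every 2 min up to 10 min, expressed as percent DPBF oxidized.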

Data set [4] concerns R3230AC. In words: Drug uptake in rat R3230AC assessed as intracellular accumulation per cell at 10 uM after 24 hrs. The format is ADME, cell-based. The procedure, abridged: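 R3230AC cells seeded 2.0–3.0×10^4/well and grown 24 h. Porphyrin from a 2 mM DMSO stock, diluted in complete medium to 10 μM final, 24 h at 37 °C. Monolayer rinsed twice with 0.9% NaCl and lysed in DMSO. Porphyrin fluorescence read and converted through a DMSO standard curve to fmol/cell. Mean with SEM.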

Data set [5] has as its system R3230AC. In words: Cytotoxicity in rat R3230AC cells irradiated with 10.8J/cm^2 of water filtered halogen light after 24 hrs by MTT assay. In kind it is functional, cell-based. The following applies: light or radiation study. The method, boiled down:
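R3230AC rodent mammary adenocarcinoma cells in α-MEM with 10% bovine growth serum, seeded 1.0–1.5×10^4 cells/well and grown 24 h at 37 °C, 5% CO2. Porphyrin in complete medium for 24 h, rinsed with saline, then irradiated 1 h in clear serum-free medium with water-filtered halogen light (400–850 nm, 3 mW/cm², 10.8 J/cm²). Given complete medium, 24 h dark, then MTT vs light-only controls. IC50 from Hill fit; ≥3 experiments in duplicate.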

In general, logD refers to the decadic logarithm of the distribution of all forms, ionised or not, between an organic phase and buffer at a given pH. The low end stands for a more hydrophilic compound, the high end for a more lipophilic compound. One may read the IC50 as the concentration that inhibits the measured activity by half. A higher IC50 goes with a need for much substance. As to `O=S(=O)([O-])c1ccc(-c2c3nc(c(-c4ccc(F)cc4)c4ccc(s4)c(-c4ccc(F)cc4)c4nc(c(-c5ccc(F)cc5)c5ccc2s5)C=C4)C=C3)cc1.[Na+]`, the Activity result was “Not toxic” in the data set on R3230AC [1] and 64% in data set [3]. In data set [2], this compound displayed a log distribution coefficient (logD) of 0.8. In the data set with R3230AC [4], the Drug uptake was determined as 0.3 fmol. In addition, the IC50 with R3230AC [5] is 770 nM.

As to `O=C(O)COc1ccc(-c2c3nc(c(-c4ccccc4)c4ccc(s4)c(-c4ccccc4)c4nc(c(-c5ccccc5)c5ccc2s5)C=C4)C=C3)cc1`, the Activity result in the data set on R3230AC [1] was “Not toxic”; in data set [3], 78%. In data set [2], this compound showed a logD of 1.6. In addition, in the data set with R3230AC [4], the Drug uptake is listed as 0.31 fmol. For the same compound, the IC50 in the data set on R3230AC [5] was 260 nM.

With `O[C@@H]1c2nc(c(-c3ccccc3)c3ccc(s3)c(-c3ccccc3)c3nc(c(-c4ccccc4)c4ccc(s4)c2-c2ccccc2)C=C3)[C@@H]1O`, the Activity result was “Not toxic” in the data set on R3230AC [1] and 78% in data set [3]. The logD in data set [2] is more than 2. Further, the Drug uptake in the data set on R3230AC [4] is listed as 4.5 fmol. In addition, in the data set on R3230AC [5], the midpoint of inhibition, the IC50, lay at 180 nM.

On to `O=C(O)COc1ccc(-c2c3nc(c(-c4ccc(F)cc4)c4ccc(s4)c(-c4ccc(F)cc4)c4nc(c(-c5ccc(F)cc5)c5ccc2s5)C=C4)C=C3)cc1`, for which the Activity result in the data set on R3230AC [1] was “Not toxic”; in data set [3], 75%. The compound also displayed a logD in data set [2] of 1.8. Moreover, in the data set with R3230AC [4], the Drug uptake is on record as 0.33 fmol. The compound also gave an IC50 in the data set with R3230AC [5] of 380 nM.

On to `O=C(O)COc1c(OCC(=O)O)c2cc3nc(c(-c4ccccc4)c4ccc([nH]4)c(-c4ccccc4)c4nc(cc1s2)C=C4)C=C3` [THIAPORPHYRIN], for which the results for the Activity entry (in the data set on R3230AC [1]; in data set [3]) were “Not toxic” and 48%, respectively. Besides, the logD in data set [2] was 0.8. In addition, the Drug uptake in the data set with R3230AC [4] was found to be 0.16 fmol. In addition, in the data set with R3230AC [5], the IC50 is 2280 nM.

Regarding `O=C(O)COc1ccc(-c2c3nc(c(-c4ccccc4)c4ccc(s4)c(-c4ccccc4)c4nc(c(-c5ccc(OCC(=O)O)cc5)c5ccc2s5)[C@H](O)[C@@H]4O)C=C3)cc1`, the Activity entry with R3230AC [1] was “Not toxic”; in data set [3], 62%. In data set [2], this compound yielded a logD of -0.5. Also, in the data set with R3230AC [4], the Drug uptake stood at 0.11 fmol. 2570 nM corresponded to half-maximal inhibition in the data set on R3230AC [5] (IC50).

Turning to `CC(C)(C)c1ccc(-c2c3nc(c(-c4ccc(OCC(=O)O)cc4)c4ccc(s4)c(-c4ccccc4)c4nc(c(-c5ccccc5)c5ccc2s5)C=C4)C=C3)cc1`, the Activity result in the data set on R3230AC [1] was “Not toxic”; in data set [3], 75%. In data set [2], the logD was more than 2. Moreover, the Drug uptake with R3230AC [4] is given as 0.46 fmol. This compound showed an IC50 in the data set with R3230AC [5] of 590 nM.

Turning to `O=C(O)COc1ccc(-c2c3nc(c(-c4ccccc4)c4ccc(s4)c(-c4ccccc4)c4nc(c(-c5ccc(OCC(=O)O)cc5)c5ccc2s5)C=C4)C=C3)cc1`, the Activity result is “Not toxic” with R3230AC [1] and 68% in data set [3]. In data set [2], the logD turned out to be 0.1. The Drug uptake in the data set with R3230AC [4] was determined as 0.59 fmol. The same compound gave an IC50 with R3230AC [5] of 130 nM.

These data come from ChEMBL document CHEMBL1143895, “Core-modified porphyrins. Part 6: Effects of lipophilicity and core structures on physicochemical and biological properties in vitro” (Bioorg Med Chem, 2008).
